The source of these data is ChEMBL document CHEMBL4813921, “Optimization of WZ4003 as NUAK inhibitors against human colorectal cancer” (Eur J Med Chem, 2021).

The test deals with SW480. The test can be described thus: Antitumour activity against human SW480 cells xenografted in Balb/c-nu/nu mouse assessed as reduction in Ki67 expression in tumor at 20 mg/kg, ip administered every 2 days for 18 days by immunohistochemical assay. The class given is functional, organism-based. Particulars: time 18.0 day. An outline of the steps: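 SW480 xenografts in nude mice (n = 6 per group) treated ip every two days for 18 days. Excised tumours sectioned for HE and Ki67 staining, examined at ×400.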

Activity calls are given as the source filed them. The calls are words filed in the database; no cut-off is given here.

Take `CCC(=O)Nc1cccc(Oc2nc(Nc3ccc(N4CCN(C)CC4)cc3)ncc2Cl)c1`: the outcome was Active.
